Laboratory results taken from ChEMBL document CHEMBL1122664, “Synthesis and evaluation of 19-aza- and 19-aminoandrostenedione analogues as potential aromatase inhibitors” (J Med Chem, 1984).
“And” between values parts separate entries of the source, which are not always exact repeats. Identical values can stand only once.

Key:
Aromatase [1] = target: T1, Aromatase (Homo sapiens, UniProt P11511); experiment: Inhibition of 1.25 uM [1-3H]-androst-4-ene-3,17-dione binding to Cytochrome P450 19A1
T1 sequence (P11511 whole entry): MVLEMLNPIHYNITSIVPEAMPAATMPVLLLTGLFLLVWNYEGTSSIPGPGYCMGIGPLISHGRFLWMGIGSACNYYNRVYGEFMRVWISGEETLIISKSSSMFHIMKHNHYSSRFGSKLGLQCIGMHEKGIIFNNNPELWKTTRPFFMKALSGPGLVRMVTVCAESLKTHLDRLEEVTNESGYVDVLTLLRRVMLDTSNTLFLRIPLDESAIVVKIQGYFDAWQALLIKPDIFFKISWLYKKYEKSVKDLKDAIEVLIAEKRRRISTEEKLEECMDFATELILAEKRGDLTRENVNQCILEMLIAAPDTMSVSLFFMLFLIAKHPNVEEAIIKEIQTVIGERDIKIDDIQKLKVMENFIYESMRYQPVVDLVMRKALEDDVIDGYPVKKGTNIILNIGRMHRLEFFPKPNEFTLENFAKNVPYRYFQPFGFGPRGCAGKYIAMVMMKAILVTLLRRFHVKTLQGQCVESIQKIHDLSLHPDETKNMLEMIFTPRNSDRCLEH
Method in brief: (§1)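 Tritiated water release assay using lyophilized, twice-washed human term placental microsomes (0.1 mg protein) with [1-³H]androstenedione at 0.25 μM (5 × KM) and inhibitor at 0.25 or 1.25 μM. NADPH-generating system in 10 mM K phosphate with KCl, EDTA and DTT; 15 min at 25 °C. Stopped with CHCl₃; charcoal-treated aqueous ³H₂O counted. Triplicates; % inhibition versus concurrent controls.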

Aromatase [2] = target: T1, Aromatase; experiment: Inhibition of 0.25 uM [1-3H]-androst-4-ene-3,17-dione binding to Cytochrome P450 19A1; method in brief: as §1

SMILES	Inhibition (Aromatase [1])	Inhibition (Aromatase [2])
C[C@]12CC[C@H]3[C@@H](CCC4=CC(=O)CC[C@@]43N=C=O)[C@@H]1CCC2=O	< 2%	< 2%
C[C@]12CC[C@H]3[C@@H](CCC4=CC(=O)CC[C@@]43CNC(=O)C(F)(F)F)[C@@H]1CCC2=O	11.4%	2.5%
C[C@]12CC[C@H]3[C@@H](CCC4=CC(=O)CC[C@@]43N)[C@@H]1CCC2=O	19.2% and 10.9%	9.4% and 6.9%
C[C@]12CCC(=O)C(O)=C1CC[C@@H]1[C@@H]2CC[C@]2(C)C(=O)CC[C@@H]12 [FORMESTANE]	81.6%	50.1%
COC(=O)N[C@]12CCC(=O)C=C1CC[C@H]1[C@@H]3CCC(=O)[C@@]3(C)CC[C@@H]12	< 2%	< 2%
C[C@]12CC[C@H]3[C@@H](CCC4=CC(=O)CC[C@@]43/C=N\O)[C@@H]1CCC2=O	4.1%	8.6%
C[C@]12CCC(=O)C=C1C[C@@H](Sc1ccc(N)cc1)[C@@H]1[C@@H]2CC[C@]2(C)C(=O)CC[C@@H]12	83.1%	54.8%
CC(=O)NC[C@]12CCC(=O)C=C1CC[C@@H]1[C@@H]2CC[C@]2(C)C(=O)CC[C@@H]12	13.2%	< 2%
